This note sets out measurements from ChEMBL document CHEMBL2390866, “Novel pyrimidoazepine analogs as serotonin 5-HT(2A) and 5-HT(2C) receptor ligands for the treatment of obesity” (Eur J Med Chem, 2013).

The MRT is a mean duration of stay, worked out from the concentration-time curve. The term AUC(0-inf) denotes the area under the concentration-time curve extrapolated to infinity. Higher therefore signals high exposure. A word on the inhibition in vivo: it is the percentage by which the read-out fell short of the control. As usually defined, the AUC(0-t) is exposure summed from dosing to a finite time, without extrapolation to infinity. High values mean more exposure, low ones less exposure. Broadly, the IC50 is the concentration at which inhibition is half-maximal.

A short description of series [1]: Mean residence time in Sprague-Dawley rat at 10 mg/kg, iv. It is filed as ADME, organism-based. Also on record: dose 10 mg/kg, route intravenous. The settings on record: in vivo. Put shortly:
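Rats fasted 12 h, then dosed orally by gavage or by bolus tail-vein injection at 2 ml/kg. Compound given as a 5 mg/ml solution in N-methyl-2-pyrrolidone/Tween 80/water (1:2:7). Samples taken at various times (n = 5) and stored at −70 °C. Plasma deproteinized with acetonitrile containing carbamazepine internal standard, then quantified by LC-MS/MS.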

The subject of series [2] is Mus musculus. As to the kind of experiment: Antiobesity activity in B6.V/J ob/ob mouse assessed as change in kidney weight at 25 mg/kg, po bid measured after 14 days (reference value: 0.339 +/- 0.009 g). It is filed as functional.
Series [3] has as its system Mus musculus. As to the kind of experiment: Antiobesity activity in B6.V/J ob/ob mouse assessed as change in heart weight at 25 mg/kg, po bid measured after 14 days (reference value: 0.150 +/- 0.003 g). It counts as functional.
Series [4] in a line: AUC (0 to infinity) in Sprague-Dawley rat at 10 mg/kg, po. Set-up: time infinity, dose 10 mg/kg, route oral. It is filed as ADME, organism-based. The settings on record: plasma.
Series [5] relates to Mus musculus. As to the kind of experiment: Antiobesity activity in C57BL/6 mouse assessed as inhibition of food intake at 50 mg/kg, ip measured after 2 to 12 hrs relative to vehicle-treated control. It is filed as functional. The conditions noted are these: C57BL/6, ip, route intraperitoneal. Put shortly:
(§1)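 Male mice were acclimated 1 week at 23 ± 3 °C and 50 ± 20% humidity, then fasted 24 h. They were dosed once intraperitoneally with vehicle or compound: 50 mg/kg in C57BL/6, or 12.5, 25 or 50 mg/kg in B6.V-Lep^ob/J. Food intake was measured at 2, 6 and 12 h versus vehicle control.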

The test system of series [6] is Mus musculus. Nature of the series: Antiobesity activity in B6.V/J ob/ob mouse assessed as inhibition of food intake at 25 mg/kg, po bid measured after 14 days relative to vehicle-treated control. It is filed as functional. The conditions noted are these: 336 h.
The test system of series [7] is Mus musculus. Nature of the series: Antiobesity activity in B6.V/J ob/ob mouse assessed as change in kidney weight at 5 mg/kg, po bid measured after 14 days (reference value: 0.339 +/- 0.009 g). It counts as functional.
Series [8] is described as follows: AUC (0 to infinity) in Sprague-Dawley rat at 10 mg/kg, iv. Also on record: time infinity, dose 10 mg/kg, route intravenous. It is filed as ADME, organism-based. The conditions noted are these: plasma.
Series [9] deals with Mus musculus. Nature of the series: Antiobesity activity in B6.V/J ob/ob mouse assessed as change in brain weight at 5 mg/kg, po bid measured after 14 days (reference value: 0.340 +/- 0.017 g). It counts as functional.
The subject of series [10] is Mus musculus. As to the kind of experiment: Antiobesity activity in B6.V/J ob/ob mouse assessed as change in lung weight at 5 mg/kg, po bid measured after 14 days (reference value: 0.143 +/- 0.013 g). It counts as functional.
The subject of series [11] is Mus musculus. Nature of the series: Antiobesity activity in B6.V/J ob/ob mouse assessed as change in liver weight at 25 mg/kg, po bid measured after 14 days (reference value: 3.396 +/- 0.162 g). It is filed as functional.
For series [12], the system named is Mus musculus. As to the kind of experiment: Toxicity in B6.V/J ob/ob mouse assessed as mortality at 50 mg/kg, po bid measured after 14 days. It is filed as organism-based. Set-up: dose 50 mg/kg, route oral. The settings on record: in vivo, 336 h.
Series [13] is described as follows: AUClast in Sprague-Dawley rat at 10 mg/kg, iv. It is filed as ADME, organism-based. Also on record: time 0 - last, dose 10 mg/kg, route intravenous. The settings on record: plasma.
Series [14] concerns the target T1, 5-hydroxytryptamine receptor 2C (Homo sapiens, UniProt P28335).
T1 sequence (P28335 whole entry): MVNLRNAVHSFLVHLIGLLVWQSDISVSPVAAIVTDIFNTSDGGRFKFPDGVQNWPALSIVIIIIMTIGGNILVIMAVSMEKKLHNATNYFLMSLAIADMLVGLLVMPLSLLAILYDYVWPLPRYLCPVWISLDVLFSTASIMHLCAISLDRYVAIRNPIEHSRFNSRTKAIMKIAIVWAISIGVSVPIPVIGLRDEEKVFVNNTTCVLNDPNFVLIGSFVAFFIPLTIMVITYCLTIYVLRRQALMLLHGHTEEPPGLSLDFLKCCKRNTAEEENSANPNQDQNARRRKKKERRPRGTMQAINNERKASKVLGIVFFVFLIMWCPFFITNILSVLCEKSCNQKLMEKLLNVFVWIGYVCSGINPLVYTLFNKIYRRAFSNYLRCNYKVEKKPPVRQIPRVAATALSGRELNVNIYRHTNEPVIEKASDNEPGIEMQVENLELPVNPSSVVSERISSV
As to the kind of experiment: Displacement of [3H]-mesulergine from human recombinant 5HT-2C receptor expressed in CHOK1 cell membranes after 30 mins. Set-up: species or system CHO-K1. In short, it runs like this: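 Frozen CHO-K1 membranes expressing recombinant human 5-HT2C incubated with 1 nM [3H]mesulergine in 50 mM Tris-HCl pH 7.4 containing 0.1% ascorbic acid and pargyline. Mianserin defined nonspecific binding.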
Background: In a radioligand displacement assay an active substance lowers the binding of a labelled ligand.

The test system of series [15] is Mus musculus. Nature of the series: Antiobesity activity in B6.V/J ob/ob mouse assessed as change in lung weight at 50 mg/kg, po bid measured after 14 days (reference value: 0.143 +/- 0.013 g). It is filed as functional.
The test system of series [16] is Mus musculus. Nature of the series: Antiobesity activity in B6.V/J ob/ob mouse assessed as inhibition of food intake at 25 mg/kg, ip measured up to 6 hrs relative to vehicle-treated control. It counts as functional. The settings on record: route intraperitoneal. In short, it runs like this:
as §1

Series [17] concerns Mus musculus. Nature of the series: Antiobesity activity in B6.V/J ob/ob mouse assessed as change in thymus weight at 25 mg/kg, po bid measured after 14 days (reference value: 0.029 +/- 0.006 g). It is filed as functional.
The subject of series [18] is Mus musculus. As to the kind of experiment: Antiobesity activity in B6.V/J ob/ob mouse assessed as change in gonadal adipose tissue weight at 25 mg/kg, po bid measured after 14 days (reference value: 3.599 +/- 0.155 g). It counts as functional.
The species named for the next series is Homo sapiens. Nature of the series: Selectivity ratio of IC50 for human recombinant 5HT-2B receptor to IC50 for human recombinant 5HT-2C receptor.
The target in series [19] is T2, Alpha-1A adrenergic receptor (Homo sapiens, UniProt P35348).
T2 sequence (P35348 whole entry): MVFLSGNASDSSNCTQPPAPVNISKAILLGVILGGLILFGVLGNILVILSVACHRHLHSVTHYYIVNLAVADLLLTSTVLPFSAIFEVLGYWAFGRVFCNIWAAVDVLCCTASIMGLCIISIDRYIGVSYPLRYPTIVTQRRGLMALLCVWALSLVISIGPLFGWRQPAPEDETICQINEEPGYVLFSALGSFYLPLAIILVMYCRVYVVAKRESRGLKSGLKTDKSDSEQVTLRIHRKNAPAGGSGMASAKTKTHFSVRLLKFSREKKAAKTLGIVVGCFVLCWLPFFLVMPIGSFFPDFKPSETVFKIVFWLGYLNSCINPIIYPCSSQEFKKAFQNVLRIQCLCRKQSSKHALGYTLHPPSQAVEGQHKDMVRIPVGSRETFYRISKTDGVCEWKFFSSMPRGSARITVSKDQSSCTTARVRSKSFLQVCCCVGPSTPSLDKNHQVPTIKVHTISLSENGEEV
Nature of the series: Binding affinity to adrenergic alpha1A receptor (unknown origin).

`Cl.Clc1cccc(Nc2nc(Cc3ccccc3)nc3c2CCNCC3)c1` had an MRT in series [1] of 1.88 h. The Activity in the series with Mus musculus [2] was found to be 0.329 g; with Mus musculus [3], 0.143 g; with Mus musculus [7] it was 0.329 g; with Mus musculus [9], 0.344 g; in the series with Mus musculus [10], 0.124 g; in the series with Mus musculus [11], 3.173 g. Also, the Activity result in the series on Mus musculus [12] is reported as “Toxic”; in the series on Mus musculus [15] it was 0.14 g; with Mus musculus [17], 0.034 g; in the series with Mus musculus [18], 3.127 g. Moreover, the AUC(0-inf) is 1050 ng·h/mL in [4] and 1910 ng·h/mL in series [8]. Also, in the series with Mus musculus [5], the inhibition in vivo at 50 mg/kg worked out at 76.6%. For the same compound, the inhibition in vivo at 25 mg/kg stood at 15.2% in the series with Mus musculus [6] and 90.2% with Mus musculus [16]. In [13], this compound showed an AUC(0-t) of 1730 ng·h/mL. The IC50 was 2.3 nM in series [14] and over 10000 nM in series [19]. Further, the Ratio IC50 in the series listed under Homo sapiens was determined as 8.1.
